Legend:
[1] = target: T1, Endothelin-converting enzyme 1 (Homo sapiens, UniProt P42892); experiment: Inhibition of human ECE1
T1 sequence (P42892 whole entry): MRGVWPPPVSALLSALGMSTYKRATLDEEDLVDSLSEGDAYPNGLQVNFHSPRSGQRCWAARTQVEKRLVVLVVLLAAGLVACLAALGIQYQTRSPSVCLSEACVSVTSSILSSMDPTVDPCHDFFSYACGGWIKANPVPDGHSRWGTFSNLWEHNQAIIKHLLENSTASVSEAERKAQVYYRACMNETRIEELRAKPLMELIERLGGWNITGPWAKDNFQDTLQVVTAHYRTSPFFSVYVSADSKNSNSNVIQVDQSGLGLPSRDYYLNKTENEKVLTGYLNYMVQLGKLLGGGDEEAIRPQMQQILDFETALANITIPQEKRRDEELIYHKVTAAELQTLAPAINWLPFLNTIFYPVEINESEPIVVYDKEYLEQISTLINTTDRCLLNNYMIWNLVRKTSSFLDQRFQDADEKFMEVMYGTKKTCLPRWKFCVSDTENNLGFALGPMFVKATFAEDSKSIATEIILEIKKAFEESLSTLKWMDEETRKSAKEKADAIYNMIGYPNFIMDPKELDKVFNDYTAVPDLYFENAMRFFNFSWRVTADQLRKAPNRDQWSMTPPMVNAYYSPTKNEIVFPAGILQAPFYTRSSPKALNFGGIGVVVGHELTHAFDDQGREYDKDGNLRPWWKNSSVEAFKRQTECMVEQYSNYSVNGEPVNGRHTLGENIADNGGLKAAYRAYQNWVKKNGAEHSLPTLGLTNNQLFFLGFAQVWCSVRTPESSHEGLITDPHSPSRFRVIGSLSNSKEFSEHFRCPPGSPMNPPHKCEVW
Summary of the method: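 Enzyme: recombinant human ECE-1 extracellular domain (aa 73-753), taken from the media of transiently transfected CHO cells. Assay in 100 mM HEPES-KOH pH 7.0/1% DMSO with 1 µM big ET-1, 1 h at 37 °C. Stopped with an equal volume of 10 mM EDTA. ET-1 formed was read by ELISA, with enzyme diluted to give OD ≈1.0. Inhibitors were tested at a range of concentrations as % inhibition.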

Rattus norvegicus [2] = experiment: Volume of distribution in male rat at 1 mg/kg, iv and po; format: ADME, organism-based; design: dose 1 mg/kg, route oral; details: in vivo
Summary of the method: (§1)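 Jugular-vein-cannulated rats got 1 mg/kg iv (tail vein) or po (gavage). Blood (0.2 mL) was drawn via the catheter into heparin tubes up to 24 h post-dose. Plasma was acidified with phosphoric acid and frozen, then extracted on C18 cartridges. Samples were quantified by LC-MS-MS with positive-ion MRM. Values are mean ± SD of three animals.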

[3] = Half life in male rat at 1 mg/kg, iv and po; format: ADME, organism-based; design: dose 1 mg/kg, route oral; details: in vivo; summary of the method: as §1
[4] = Apparent permeability from apical to basolateral side of the Caco-2 cell membrane at pH 7.4 at 25 uM; format: ADME, cell-based; details: human, Caco-2, pH 7.4
[5] = Apparent permeability from basolateral to apical side of the Caco-2 cell membrane at pH 7.4 at 25 uM; format: ADME, cell-based; details: human, Caco-2, pH 7.4
[6] = Stability in human liver microsome at 1 uM in presence of 0.5 uM CYP; format: ADME; details: liver microsomes, read-out: Stability
Summary of the method: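 Substrate disappearance in human liver microsomes, 1 µM compound, 0.5 µM CYP.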

[7] = Stability in rat liver microsome; format: ADME; details: liver microsomes, read-out: Stability
[8] = Tmax in male rat at 1 mg/kg, iv and po; format: ADME, organism-based; design: dose 1 mg/kg, route oral; details: in vivo; summary of the method: as §1
[9] = Cmax in male rat at 1 mg/kg, iv and po; format: ADME, organism-based; design: dose 1 mg/kg, route oral; details: in vivo; summary of the method: as §1
[10] = Percent of unbound ligand in male rat at 1 mg/kg, iv and po; format: ADME, organism-based; design: dose 1 mg/kg, route oral; details: in vivo
Summary of the method: (§2)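 Fraction unbound in rat plasma was measured at 1 µg/mL by equilibrium dialysis against isotonic Krebs-Ringer bicarbonate buffer, pH 7.4.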

[11] = Oral bioavailability in male rat at 1 mg/kg, iv and po; format: ADME, organism-based; details: in vivo; summary of the method: as §1
Neprilysin [12] = target: T2, Neprilysin (Oryctolagus cuniculus, UniProt P08049); experiment: Inhibition of rabbit NEP
T2 sequence (P08049 whole entry): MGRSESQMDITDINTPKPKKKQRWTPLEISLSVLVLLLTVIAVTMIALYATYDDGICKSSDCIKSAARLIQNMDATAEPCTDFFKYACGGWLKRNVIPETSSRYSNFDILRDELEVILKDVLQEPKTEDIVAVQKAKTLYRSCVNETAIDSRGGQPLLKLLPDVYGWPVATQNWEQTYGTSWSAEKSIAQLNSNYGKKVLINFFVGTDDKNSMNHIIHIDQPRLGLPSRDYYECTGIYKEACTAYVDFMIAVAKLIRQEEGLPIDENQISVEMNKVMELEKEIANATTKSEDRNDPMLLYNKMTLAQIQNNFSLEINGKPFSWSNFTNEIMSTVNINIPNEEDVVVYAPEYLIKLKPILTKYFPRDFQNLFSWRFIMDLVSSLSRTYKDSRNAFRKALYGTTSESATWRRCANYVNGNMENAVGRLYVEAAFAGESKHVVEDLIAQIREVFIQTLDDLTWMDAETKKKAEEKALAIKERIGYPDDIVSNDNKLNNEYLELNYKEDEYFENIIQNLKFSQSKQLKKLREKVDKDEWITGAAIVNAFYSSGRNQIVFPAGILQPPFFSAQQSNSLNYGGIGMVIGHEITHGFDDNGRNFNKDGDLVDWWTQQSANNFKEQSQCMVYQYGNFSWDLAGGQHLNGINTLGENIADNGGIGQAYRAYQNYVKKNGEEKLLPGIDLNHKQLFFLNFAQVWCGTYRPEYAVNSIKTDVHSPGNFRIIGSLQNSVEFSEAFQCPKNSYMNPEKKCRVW
Summary of the method: (§3)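 Fluorogenic substrate o-aminobenzoyl-D-Arg-Arg-Leu-ethylenediamine-2,4-dinitrophenyl in 50 mM Tris·Cl pH 7.4 (inhibitor dilutions with 4% DMSO). Enzyme was diluted to ≤10% conversion; incubation 1 h at 37 °C, stopped with phosphoramidon. 10-point half-log dilution series, duplicate points.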

Neprilysin [13] = target: T3, Neprilysin (Rattus norvegicus, UniProt P07861); experiment: Inhibition of rat NEP; summary of the method: as §3
T3 sequence (P07861 whole entry): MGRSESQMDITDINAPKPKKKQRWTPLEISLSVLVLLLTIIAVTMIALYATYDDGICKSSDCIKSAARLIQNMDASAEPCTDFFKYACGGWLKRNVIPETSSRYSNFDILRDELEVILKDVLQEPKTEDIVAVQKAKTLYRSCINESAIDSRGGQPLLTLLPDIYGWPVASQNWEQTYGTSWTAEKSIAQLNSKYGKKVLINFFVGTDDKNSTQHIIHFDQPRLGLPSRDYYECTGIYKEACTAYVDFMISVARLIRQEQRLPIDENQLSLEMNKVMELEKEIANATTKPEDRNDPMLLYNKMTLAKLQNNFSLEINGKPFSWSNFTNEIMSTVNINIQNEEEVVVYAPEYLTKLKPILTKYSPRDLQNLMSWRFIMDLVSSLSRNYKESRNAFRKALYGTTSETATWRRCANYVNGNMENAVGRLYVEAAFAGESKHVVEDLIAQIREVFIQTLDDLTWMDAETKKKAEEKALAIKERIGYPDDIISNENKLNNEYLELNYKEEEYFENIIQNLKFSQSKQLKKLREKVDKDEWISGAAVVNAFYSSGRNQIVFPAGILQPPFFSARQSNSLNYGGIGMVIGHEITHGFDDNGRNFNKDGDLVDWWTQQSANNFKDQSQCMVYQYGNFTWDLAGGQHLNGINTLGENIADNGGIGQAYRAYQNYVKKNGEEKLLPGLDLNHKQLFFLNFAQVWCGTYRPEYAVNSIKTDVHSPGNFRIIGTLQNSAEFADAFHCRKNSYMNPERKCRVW

Rattus norvegicus [14] = experiment: Volume of distribution in female rat at 1 mg/kg, iv and po; format: ADME, organism-based; design: dose 1 mg/kg, route oral; details: in vivo; summary of the method: as §1
[15] = Half life in female rat at 1 mg/kg, iv and po; format: ADME, organism-based; design: dose 1 mg/kg, route oral; details: in vivo; summary of the method: as §1
[16] = Tmax in female rat at 1 mg/kg, iv and po; format: ADME, organism-based; design: dose 1 mg/kg, route oral; details: in vivo; summary of the method: as §1
[17] = Cmax in female rat at 1 mg/kg, iv and po; format: ADME, organism-based; design: dose 1 mg/kg, route oral; details: in vivo; summary of the method: as §1
[18] = Percent of unbound ligand in female rat at 1 mg/kg, iv and po; format: ADME, organism-based; design: dose 1 mg/kg, route oral; details: in vivo; summary of the method: as §2
[19] = Oral bioavailability in female rat at 1 mg/kg, iv and po; format: ADME, organism-based; details: in vivo; summary of the method: as §1
[20] = Lipophilicity, LogD at pH 7.4; format: physicochemical; details: buffer
Summary of the method: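 Partition measured between 1-octanol and water at pH 7.4.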

| Structure (SMILES) | IC50 [1] | Vdss (Rattus norvegicus [2]) | half-life [3] | Papp A→B at 25 µM [4] | Papp B→A at 25 µM [5] | half-life at 1 µM [6] | Tmax [8] | Cmax [9] | bioavailability [11] | logD [20] | other results |
| --- | --- | --- | --- | --- | --- | --- | --- | --- | --- | --- | --- |
| CCC[C@@H](CC1(C(=O)NC2(CO)Cc3ccccc3C2)CCCC1)C(=O)O | > 3 µM | – | – | – | – | – | – | – | – | – | – |
| CCC[C@@H](CC1(C(=O)Nc2nnc(CC)s2)CCCC1)C(=O)O | > 3 µM | – | – | – | – | – | – | – | – | – | – |
| CCC[C@H](CC1(C(=O)Nc2nnc(C)s2)CCCC1)C(=O)O | > 3 µM | – | – | < 1 ×10⁻⁶ cm/s | 2 ×10⁻⁶ cm/s | > 120 min | – | – | – | – | – |
| CCC[C@H](CC1(C(=O)Nc2nnc(CC)s2)CCCC1)C(=O)O | > 3 µM | 0.4 L/kg | 102 min | 9 ×10⁻⁶ cm/s | 14 ×10⁻⁶ cm/s | > 120 min | 60 min | 1180 ng/mL | 103% | – | IC50 (Neprilysin [12]): 10.2 nM; half-life [7]: > 120 min; IC50 (Neprilysin [13]): 14.3 nM; Fu [10]: 10.6%; Vdss (Rattus norvegicus [14]): 0.9 L/kg; half-life [15]: 126 min; Tmax [16]: 1 h; Cmax [17]: 1460 ng/mL; Fu [18]: 13%; bioavailability [19]: 131% |
| CCCC(CC1(C(=O)Nc2nnc(C)s2)CCCC1)C(=O)O (racemic) | – | – | – | – | – | – | – | – | – | 0.1 | – |
| CCCC(CC1(C(=O)Nc2nnc(CC)s2)CCCC1)C(=O)O (racemic) | – | – | – | – | – | – | – | – | – | 0.5 | – |

The next lines start with results.

| IC50 [1] | Vdss (Rattus norvegicus [2]) | half-life [3] | Papp A→B at 25 µM [4] | Papp B→A at 25 µM [5] | half-life at 1 µM [6] | Tmax [8] | Cmax [9] | bioavailability [11] | logD [20] | Structure (SMILES) | other results |
| --- | --- | --- | --- | --- | --- | --- | --- | --- | --- | --- | --- |
| > 3 µM | 4.7 L/kg | 90 min | 6 ×10⁻⁶ cm/s | 10 ×10⁻⁶ cm/s | 62 min | 15 min | 233 ng/mL | 144% | – | CCC[C@H](CC1(C(=O)NC2(CO)Cc3ccccc3C2)CCCC1)C(=O)O | half-life [7]: > 120 min; Fu [10]: 24.3% |
| – | 3.9 L/kg | 120 min | – | – | – | 15 min | 311 ng/mL | 108% | 1.1 | CCCC(CC1(C(=O)NC2(CO)Cc3ccccc3C2)CCCC1)C(=O)O (racemic) | – |

Reference: ChEMBL document CHEMBL1138065, “Novel selective inhibitors of neutral endopeptidase for the treatment of female sexual arousal disorder. Synthesis and activity of functionalized glutaramides” (J Med Chem, 2006)
